Assays:
Format in all cases: ADME, organism-based, Macaca mulatta
[1] = Drug level in normal rhesus monkey pons assessed as standard uptake value at 81.2 MBq, iv after 155 mins by microPET; conditions: in vivo
[2] = Drug level in normal rhesus monkey white matter assessed as standard uptake value at 81.2 MBq, iv after 85 mins by microPET; conditions: in vivo
[3] = Drug level in normal rhesus monkey parietal cortex assessed as standard uptake value at 81.2 MBq, iv after 3.5 mins by microPET; conditions: in vivo
[4] = Drug level in normal rhesus monkey white matter assessed as standard uptake value at 81.2 MBq, iv after 10 mins by microPET; conditions: in vivo
[5] = Drug level in normal rhesus monkey frontal cortex assessed as standard uptake value at 81.2 MBq, iv after 57.5 mins by microPET; conditions: in vivo
[6] = Drug level in normal rhesus monkey cerebellum assessed as standard uptake value at 81.2 MBq, iv after 0.5 mins by microPET; conditions: in vivo
Outline: (§1)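 One normal rhesus monkey, each tracer given iv via the vena saphena (81.2, 96.3 or 109.4 MBq), with 1 day between tracer injections. Dynamic brain μPET over 180 min used frames of 5 × 60 s, 5 × 120 s, 9 × 300 s and 12 × 600 s. Images were reconstructed by filtered back projection with a RAMP filter. Regional time-activity curves were expressed as SUV.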

[7] = Drug level in normal rhesus monkey white matter assessed as standard uptake value at 81.2 MBq, iv after 32.5 mins by microPET; conditions: in vivo
[8] = Drug level in normal rhesus monkey parietal cortex assessed as standard uptake value at 96.3 MBq, iv after 165 mins by microPET; conditions: in vivo, 2.75 h
[9] = Drug level in normal rhesus monkey thalamus assessed as standard uptake value at 96.3 MBq, iv after 2.5 mins by microPET; conditions: in vivo
[10] = Drug level in normal rhesus monkey frontal cortex assessed as standard uptake value at 96.3 MBq, iv after 115 mins by microPET; conditions: in vivo
[11] = Drug level in normal rhesus monkey frontal cortex assessed as standard uptake value at 96.3 MBq, iv after 14 mins by microPET; conditions: in vivo
[12] = Drug level in normal rhesus monkey parietal cortex assessed as standard uptake value at 96.3 MBq, iv after 115 mins by microPET; conditions: in vivo
[13] = Drug level in normal rhesus monkey thalamus assessed as standard uptake value at 96.3 MBq, iv after 165 mins by microPET; conditions: in vivo, 2.75 h
[14] = Drug level in normal rhesus monkey pons assessed as standard uptake value at 96.3 MBq, iv after 135 mins by microPET; conditions: in vivo, 2.25 h
[15] = Drug level in normal rhesus monkey thalamus assessed as standard uptake value at 96.3 MBq, iv after 14 mins by microPET; conditions: in vivo
[16] = Drug level in normal rhesus monkey parietal cortex assessed as standard uptake value at 96.3 MBq, iv after 175 mins by microPET; conditions: in vivo
[17] = Drug level in normal rhesus monkey parietal cortex assessed as standard uptake value at 96.3 MBq, iv after 2.5 mins by microPET; conditions: in vivo
[18] = Drug level in normal rhesus monkey white matter assessed as standard uptake value at 109.4 MBq, iv after 4.5 mins by microPET; conditions: in vivo, 0.075 h
[19] = Drug level in normal rhesus monkey frontal cortex assessed as standard uptake value at 109.4 MBq, iv after 117 mins by microPET; conditions: in vivo, 1.95 h
[20] = Drug level in normal rhesus monkey thalamus assessed as standard uptake value at 109.4 MBq, iv after 0.125 mins by microPET; conditions: in vivo, 7 s
[21] = Drug level in normal rhesus monkey pons assessed as standard uptake value at 109.4 MBq, iv after 1.5 mins by microPET; conditions: in vivo, 0.025 h
[22] = Drug level in normal rhesus monkey pons assessed as standard uptake value at 109.4 MBq, iv after 123 mins by microPET; conditions: in vivo, 2.05 h
[23] = Drug level in normal rhesus monkey cerebellum assessed as standard uptake value at 109.4 MBq, iv after 0.625 mins by microPET; conditions: in vivo, 38 s
[24] = Drug level in normal rhesus monkey parietal cortex assessed as standard uptake value at 109.4 MBq, iv after 6.5 mins by microPET; conditions: in vivo
[25] = Drug level in normal rhesus monkey frontal cortex assessed as standard uptake value at 109.4 MBq, iv after 4.5 mins by microPET; conditions: in vivo, 0.075 h; outline: as §1
[26] = Drug level in normal rhesus monkey white matter assessed as standard uptake value at 109.4 MBq, iv after 9.5 mins by microPET; conditions: in vivo
[27] = Drug level in normal rhesus monkey white matter assessed as standard uptake value at 109.4 MBq, iv after 47.5 mins by microPET; conditions: in vivo
[28] = Drug level in normal rhesus monkey frontal cortex assessed as standard uptake value at 109.4 MBq, iv after 1.5 mins by microPET; conditions: in vivo, 0.025 h; outline: as §1
[29] = Drug level in normal rhesus monkey pons assessed as standard uptake value at 109.4 MBq, iv after 32.5 mins by microPET; conditions: in vivo
[30] = Drug level in normal rhesus monkey thalamus assessed as standard uptake value at 152.9 MBq, iv after 37.5 mins by microPET; conditions: in vivo, 0.625 h
[31] = Drug level in normal rhesus monkey frontal cortex assessed as standard uptake value at 152.9 MBq, iv after 1.5 mins by microPET; conditions: in vivo, 0.025 h
Outline: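 One normal rhesus monkey, tracer given iv via the vena saphena (152.9 MBq), with at least 1 day between tracer injections. Dynamic brain μPET over 90 min used frames of 5 × 60 s, 5 × 120 s, 9 × 300 s and 3 × 600 s. Images were reconstructed by filtered back projection with a RAMP filter. Regional time-activity curves were expressed as SUV.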

[32] = Drug level in normal rhesus monkey pons assessed as standard uptake value at 152.9 MBq, iv after 4.5 mins by microPET; conditions: in vivo, 0.075 h
[33] = Drug level in normal rhesus monkey frontal cortex assessed as standard uptake value at 152.9 MBq, iv after 14 mins by microPET; conditions: in vivo
Outline: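 Single normal rhesus monkey; tracer given iv via the vena saphena, 1 day apart from the other tracer injections. Dynamic μPET ran 90 min (5×60 s, 5×120 s, 9×300 s, 3×600 s). Images were reconstructed by filtered back projection with a RAMP filter. Regional time-activity curves were expressed as SUV.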

[34] = Drug level in normal rhesus monkey parietal cortex assessed as standard uptake value at 152.9 MBq, iv after 65 mins by microPET; conditions: in vivo
[35] = Drug level in normal rhesus monkey thalamus assessed as standard uptake value at 152.9 MBq, iv after 75 mins by microPET; conditions: in vivo, 1.25 h
[36] = Drug level in normal rhesus monkey white matter assessed as standard uptake value at 152.9 MBq, iv after 75 mins by microPET; conditions: in vivo, 1.25 h
[37] = Drug level in normal rhesus monkey pons assessed as standard uptake value at 152.9 MBq, iv after 10 mins by microPET; conditions: in vivo
[38] = Drug level in normal rhesus monkey pons assessed as standard uptake value at 152.9 MBq, iv after 65 mins by microPET; conditions: in vivo

## CNc1ccc2nc(-c3ccc([18F])cc3)sc2c1
[1]
  SUV: 5.431
[2]
  SUV: 3.871
[3]
  SUV: 4.897
[4]
  SUV: 3.524
[5]
  SUV: 5.004
[6]
  SUV: 0.735
[7]
  SUV: 3.799

## CN(C)c1ccc2nc(-c3ccc([18F])cc3)sc2c1
[8]
  SUV: 1.18
[9]
  SUV: 1.52
[10]
  SUV: 1.66
[11]
  SUV: 2.19
[12]
  SUV: 1.3
[13]
  SUV: 1.86
[14]
  SUV: 1.92
[15]
  SUV: 2.33
[16]
  SUV: 1.17
[17]
  SUV: 2

## Nc1ccc2nc(-c3ccc([18F])cc3)sc2c1
[18]
  SUV: 2.62
[19]
  SUV: 4.28
[20]
  SUV: 0
[21]
  SUV: 2.87
[22]
  SUV: 4.99
[23]
  SUV: 2.19
[24]
  SUV: 5.31
[25]
  SUV: 5.43
[26]
  SUV: 2.99
[27]
  SUV: 3.53
[28]
  SUV: 3.35
[29]
  SUV: 4.74

## [11CH3]Nc1ccc(-c2nc3ccc(O)cc3s2)cc1 [PITTSBURGH COMPOUND B]
[30]
  SUV: 1.364
[31]
  SUV: 0.478
[32]
  SUV: 2.008
[33]
  SUV: 1.904
[34]
  SUV: 0.69
[35]
  SUV: 0.731
[36]
  SUV: 0.828
[37]
  SUV: 2.036
[38]
  SUV: 0.852
